Test results: article PMC6099226 (Diabetes, Obesity & Metabolism, 2018)

What was measured:
Assay type in all cases: in vivo, human
adults with T2DM [1] = details: semaglutide 0.5 and 1.0 mg
[2] = Semaglutide exposure: average steady-state concentration; details: mean Cavg at steady state
In short: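 Plasma samples were taken 4–5 times per participant, at weeks 4, 8, 16 and 30, plus week 56 except in SUSTAIN 1. Assay was validated LC-MS/MS with LLOQ 0.729 nmol/L; samples below it were excluded. Average steady-state concentration at the randomized once-weekly subcutaneous maintenance dose was derived from individual clearance estimates of a population-PK analysis.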

adults with T2DM [3] = assay: Analysis of GI AEs
In short: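 Adults with T2DM from four phase III trials received once-weekly subcutaneous injections, escalated every 4 weeks (0.25, 0.5, 1.0 mg). Nausea reports were counted from baseline to week 30. Proportions were plotted against time by dose, with each dose split into high/low exposure halves by Cavg at the maintenance dose. Logistic regression adjusted for trial, sex, age group, escalation regimen and Japanese race. LOCF and completer sensitivity analyses were run.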

adults with T2DM [4] = assay: Exposure-response analysis of elevated serum calcitonin
In short: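 Serum calcitonin was measured by chemiluminescent immunometric assay (range 2.0–2000 pg/mL). Only participants with normal baseline values and post-baseline data were included, without imputation. The proportion with elevated calcitonin at any time until end-of-treatment was plotted with 95% CI against Cavg quantiles, with placebo at zero exposure. A covariate-adjusted exposure-response model was fitted.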

- increase from baseline to end‐of‐trial in mean resting pulse rate (adults with T2DM [1]): 2−4 bpm
- Semaglutide exposure ([2]; All men, dose 0.5 mg once weekly): 15.0 nmol/L
- Semaglutide exposure ([2]; All men, dose 1.0 mg once weekly): 29.9 nmol/L
- Semaglutide exposure ([2]; All participants, dose 0.5 mg once weekly): 15.3 nmol/L
- Semaglutide exposure ([2]; All participants, dose 1.0 mg once weekly): 30.6 nmol/L
- Semaglutide exposure ([2]; All women, dose 0.5 mg once weekly): 15.9 nmol/L
- Semaglutide exposure ([2]; All women, dose 1.0 mg once weekly): 31.7 nmol/L
- proportion of participants with serum calcitonin concentrations above the reference ranges (adults with T2DM [4]; any time after baseline until end‐of‐treatment, 36 of 1395 participants, placebo data included in the analysis): 2.6%
- dependence of elevated calcitonin levels on exposure (adults with T2DM [4]; range of exposures achieved with 0.5 and 1.0 mg, no effect vs placebo): independent of exposure
SMILES: CC[C@H](C)[C@H](NC(=O)[C@H](Cc1ccccc1)NC(=O)[C@H](CCC(=O)O)NC(=O)[C@H](CCCCNC(=O)COCCOCCNC(=O)COCCOCCNC(=O)CC[C@H](NC(=O)CCCCCCCCCCCCCCCCC(=O)O)C(=O)O)NC(=O)[C@H](C)NC(=O)[C@H](C)NC(=O)[C@H](CCC(N)=O)NC(=O)CNC(=O)[C@H](CCC(=O)O)NC(=O)[C@H](CC(C)C)NC(=O)[C@H](Cc1ccc(O)cc1)NC(=O)[C@H](CO)NC(=O)[C@H](CO)NC(=O)[C@@H](NC(=O)[C@H](CC(=O)O)NC(=O)[C@H](CO)NC(=O)[C@@H](NC(=O)[C@H](Cc1ccccc1)NC(=O)[C@@H](NC(=O)CNC(=O)[C@H](CCC(=O)O)NC(=O)C(C)(C)NC(=O)[C@@H](N)Cc1cnc[nH]1)[C@@H](C)O)[C@@H](C)O)C(C)C)C(=O)N[C@@H](C)C(=O)N[C@@H](Cc1c[nH]c2ccccc12)C(=O)N[C@@H](CC(C)C)C(=O)N[C@H](C(=O)N[C@@H](CCCNC(=N)N)C(=O)NCC(=O)N[C@@H](CCCNC(=N)N)C(=O)NCC(=O)O)C(C)C [semaglutide]
- proportion of participants reporting nausea (adults with T2DM [3]; during the first 4 weeks, also for participants with high exposure): < 7%
- concentration of semaglutide estimated to be tolerated without nausea by 95% of participants (adults with T2DM [3]; week 1): < 0.005 µM
- concentration of semaglutide estimated to be tolerated without nausea by 95% of participants (adults with T2DM [3]; week 30): > 0.03 µM
